This note sets out measurements from ChEMBL document CHEMBL1135819, “N-[3-(1H-imidazol-4-ylmethyl)phenyl]ethanesulfonamide (ABT-866, 1),(1) a novel alpha(1)-adrenoceptor ligand with an enhanced in vitro and in vivo profile relative to phenylpropanolamine and midodrine” (J Med Chem, 2002).

The source made the active and inactive calls. The rule behind the calls is not given here.

In assay [1] the target is T1, Alpha-1D adrenergic receptor (Rattus norvegicus, UniProt P23944).
T1 sequence (P23944 whole entry): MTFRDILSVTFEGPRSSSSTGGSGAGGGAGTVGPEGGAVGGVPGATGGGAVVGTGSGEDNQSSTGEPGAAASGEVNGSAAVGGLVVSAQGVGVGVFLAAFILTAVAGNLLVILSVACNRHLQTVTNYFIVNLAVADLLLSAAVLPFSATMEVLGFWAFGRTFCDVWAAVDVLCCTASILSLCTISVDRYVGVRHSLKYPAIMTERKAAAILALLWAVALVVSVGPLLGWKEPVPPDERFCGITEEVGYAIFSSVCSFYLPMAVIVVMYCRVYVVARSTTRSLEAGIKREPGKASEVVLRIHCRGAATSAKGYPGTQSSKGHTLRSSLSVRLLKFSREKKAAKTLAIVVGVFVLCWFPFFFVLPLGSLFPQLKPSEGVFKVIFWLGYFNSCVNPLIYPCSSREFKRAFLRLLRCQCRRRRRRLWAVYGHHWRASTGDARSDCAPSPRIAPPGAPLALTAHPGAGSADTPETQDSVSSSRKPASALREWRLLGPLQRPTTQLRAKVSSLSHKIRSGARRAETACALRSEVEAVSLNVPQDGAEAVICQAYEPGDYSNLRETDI
The assay is described as follows: Binding affinity towards rat cloned Alpha-1D adrenergic receptor; value ranges from (1.3 -1.6).

Assay [2] relates to Canis familiaris. The assay is described as follows: Dose corresponding to a 20 mmHg increase in mean arterial pressure (MAP) was determined in vivo in isoflurane anesthetized female beagles. The class given is functional, Canis lupus familiaris, Beagle, Artery. A digest of the protocol:
(§1)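 Female beagles under isoflurane anesthesia; MAP by chronically implanted telemetry transducer/transmitter, IUP by urethral catheter, recorded simultaneously. Increasing iv doses given; maximal effect of each dose taken within 1 min of dosing. Doses giving 5 mmHg IUP rise (IUP ED5) and 20 mmHg MAP rise (MAP ED20) calculated, nmol/kg, mean ± SEM, n ≥ 4.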

The subject of assay [3] is Canis familiaris. The assay is described as follows: Dose corresponding to a 5 mmHg increase in Intraurethral pressure (IUP) was determined in vivo in isoflurane anesthetized female beagles. The class given is functional, Canis lupus familiaris, Beagle. In a few lines:
as §1

Assay [4] deals with T2, Alpha-1B adrenergic receptor (Mesocricetus auratus, UniProt P18841).
T2 sequence (P18841 whole entry): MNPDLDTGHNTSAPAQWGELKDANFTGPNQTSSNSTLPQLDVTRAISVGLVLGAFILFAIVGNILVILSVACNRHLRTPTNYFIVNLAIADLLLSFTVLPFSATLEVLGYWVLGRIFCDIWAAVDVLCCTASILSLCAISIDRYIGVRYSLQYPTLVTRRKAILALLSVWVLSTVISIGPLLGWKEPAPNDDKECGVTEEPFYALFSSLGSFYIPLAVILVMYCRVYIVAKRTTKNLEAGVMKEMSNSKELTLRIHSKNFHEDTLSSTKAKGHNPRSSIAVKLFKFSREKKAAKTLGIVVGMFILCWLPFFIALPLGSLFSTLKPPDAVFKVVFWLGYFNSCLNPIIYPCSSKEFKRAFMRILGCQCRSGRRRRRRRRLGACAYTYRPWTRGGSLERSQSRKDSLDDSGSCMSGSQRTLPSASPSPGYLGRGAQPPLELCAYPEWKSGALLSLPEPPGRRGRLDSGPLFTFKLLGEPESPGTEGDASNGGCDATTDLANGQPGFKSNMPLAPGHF
The assay is described as follows: Binding affinity towards hamster cloned Alpha-1B adrenergic receptor; value ranges from (2.0 -4.4). The arrangement: species or system Cricetulus griseus.

The species entered for assay [5] is Rattus norvegicus. The assay is described as follows: (§2) In vitro percent efficacy of compound was tested in rat aorta. The format is functional. A digest of the protocol:
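Isolated tissue contraction: agonist dose–response curves run in rat aorta (α1D) and rat spleen (α1B). Efficacy is the percent response relative to phenylephrine. EC50 is taken as the dose contracting the tissue 50%. Data reported ± SEM.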

Assay [6] is filed under the species Oryctolagus cuniculus. Kind of assay: In vitro percent efficacy of compound was tested in rabbit urethra. The format is functional.
Assay [7] deals with T3, Alpha-1A adrenergic receptor (Rattus norvegicus, UniProt P43140).
T3 sequence (P43140 whole entry): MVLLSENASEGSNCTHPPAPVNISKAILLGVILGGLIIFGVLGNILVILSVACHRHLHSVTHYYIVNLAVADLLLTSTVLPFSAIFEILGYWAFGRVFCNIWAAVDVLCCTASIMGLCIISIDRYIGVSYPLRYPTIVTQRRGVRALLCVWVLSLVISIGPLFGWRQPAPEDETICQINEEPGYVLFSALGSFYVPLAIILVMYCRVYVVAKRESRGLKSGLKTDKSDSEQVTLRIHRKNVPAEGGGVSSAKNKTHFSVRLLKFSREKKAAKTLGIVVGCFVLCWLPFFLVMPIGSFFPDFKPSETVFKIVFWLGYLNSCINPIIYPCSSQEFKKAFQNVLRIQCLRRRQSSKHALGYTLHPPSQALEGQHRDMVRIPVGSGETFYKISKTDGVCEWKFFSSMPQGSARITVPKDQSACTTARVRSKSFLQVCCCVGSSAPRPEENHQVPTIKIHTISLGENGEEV
The assay is described as follows: Binding affinity towards rat submaxillary gland Alpha-1 adrenergic receptor; value ranges from (0.12 - 0.15).

The target in assay [8] is T1, Alpha-1D adrenergic receptor. Kind of assay: Antagonistic activity against Alpha-1D adrenergic receptor determined using phenylephrine challenge in rat aorta isolated tissues. The format is functional, tissue-based. As to conditions: read-out: pA2 (converted).
For assay [9], the target named is T4, Alpha-1B adrenergic receptor (Rattus norvegicus) (UniProt P15823).
T4 sequence (whole entry): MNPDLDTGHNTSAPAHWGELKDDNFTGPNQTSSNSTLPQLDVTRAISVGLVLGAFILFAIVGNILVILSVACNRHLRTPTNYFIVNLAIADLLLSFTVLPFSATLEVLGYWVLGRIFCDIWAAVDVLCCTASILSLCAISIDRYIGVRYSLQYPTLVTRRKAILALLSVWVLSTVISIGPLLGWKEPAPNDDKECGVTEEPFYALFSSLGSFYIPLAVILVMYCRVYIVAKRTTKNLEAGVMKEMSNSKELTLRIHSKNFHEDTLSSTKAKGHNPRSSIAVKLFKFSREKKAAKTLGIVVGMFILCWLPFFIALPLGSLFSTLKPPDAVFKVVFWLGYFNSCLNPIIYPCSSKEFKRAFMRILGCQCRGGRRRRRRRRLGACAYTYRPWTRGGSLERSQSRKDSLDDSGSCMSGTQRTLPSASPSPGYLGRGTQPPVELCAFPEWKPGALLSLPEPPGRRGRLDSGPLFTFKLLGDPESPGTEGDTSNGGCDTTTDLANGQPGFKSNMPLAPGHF
Kind of assay: Effective concentration in vitro against rat spleen Alpha-1B adrenergic receptor (EC50 < 15%) at a concentration of 10 uM; NA is not active. The class given is tissue-based.

Assay [10] has as its target T5, Alpha-1B adrenergic receptor (Rattus norvegicus, UniProt P15823).
T5 sequence (P15823 whole entry): T4 sequence (whole entry)
The assay is described as follows: Antagonistic activity against Alpha-1B adrenergic receptor determined using phenylephrine challenge in rat spleen isolated tissues. Particulars: read-out: pA2 (converted). The format is functional, tissue-based.

For assay [11], the target named is T1, Alpha-1D adrenergic receptor. Kind of assay: Effective concentration in vitro against rat aorta Alpha-1D adrenergic receptor;* indicates EC50 < 15% at a concentration of 10 uM. The format is tissue-based.
Assay [12] addresses T3, Alpha-1A adrenergic receptor. The assay is described as follows: Binding affinity towards rat submaxillary gland Alpha-1 adrenergic receptor; value ranges from (6.2 - 15).
Assay [13] deals with T1, Alpha-1D adrenergic receptor. Kind of assay: Binding affinity towards rat cloned Alpha-1D adrenergic receptor; value ranges from (5.5 -13).
For assay [14], the target named is T5, Alpha-1B adrenergic receptor. The assay is described as follows: Effective concentration in vitro against rat spleen Alpha-1B adrenergic receptor indicates EC50 < 15% at a concentration of 10 uM. The format is tissue-based.
The target in assay [15] is T2, Alpha-1B adrenergic receptor. Kind of assay: Binding affinity towards hamster cloned Alpha-1B adrenergic receptor mean;value ranges from( 6.4 -14). The arrangement: species or system Cricetulus griseus.
For assay [16], the species on record is Rattus norvegicus. The assay is described as §2. The format is functional. This is another data set of the same source.
Assay [17] is filed under the species Rattus norvegicus. The assay is described as follows: In vitro percent efficacy of compound was tested rat spleen. The format is functional.
Assay [18] addresses T3, Alpha-1A adrenergic receptor. Kind of assay: Binding affinity towards rat submaxillary gland Alpha-1 adrenergic receptor; value ranges from (1.6 -2.5).
Assay [19] deals with T2, Alpha-1B adrenergic receptor. The assay is described as follows: Binding affinity towards hamster cloned Alpha-1B adrenergic receptor; value ranges from (6.2 -7.7). Also noted: species or system Cricetulus griseus.
The species named for assay [20] is Rattus norvegicus. The assay is described as follows: In vitro percent efficacy of compound was tested in rat spleen. The class given is functional.
In assay [21] the target is T1, Alpha-1D adrenergic receptor. Kind of assay: Binding affinity towards rat cloned Alpha-1D adrenergic receptor; value ranges from (1.5 - 1.9).

On to `CS(=O)(=O)Nc1c(O)ccc2c1CCCC2C1=NCCN1` (stereo not drawn), for which the Ki in assay [1] worked out at 1.5 µM; in assay [4] it was 2.9 µM. Also, in [2], the ED20 was 0.27 nM/kg. The ED5 in [3] worked out at 0.16 nM/kg. The figures for the Efficacy in [5] and in [6] were 100% and 88%, respectively.
Regarding `CCS(=O)(=O)Nc1cccc(Cc2c[nH]cn2)c1`, the Ki in assay [7] was found to be 0.14 µM. Further, the figures for the Kb in [8] and in assay [10] were 0.631 µM and 3.98 µM, respectively. The NA result in assay [9] is “inactive”. The same molecule came in with an ED20 in assay [2] of 80 nM/kg. In assay [3], this molecule came in with an ED5 of 12 nM/kg. Further, in [6], the Efficacy was determined as 80%.
With `C[C@H](N)[C@H](O)c1ccccc1` [(1R,2S)-PHENYLPROPANOLAMINE], the values for the EC50 in [11] and in assay [14] were 58 µM and 280 µM, respectively. The Ki in assay [12] came to 9.8 µM; in assay [13] it was 8.4 µM; in [15] it was 9.6 µM. Moreover, the ED20 in assay [2] stood at 330 nM/kg. In assay [3], this molecule came in with an ED5 of 1100 nM/kg. Moreover, the Efficacy is recorded as 91% in assay [16], 34% in assay [17] and 68% in [6].
`COc1ccc(OC)c(C(O)CN)c1` (stereo not drawn) [DESGLYMIDODRINE]: the EC50 in assay [11] was found to be 1.9 µM; in [14], 85 µM. For the same molecule, the figures for the Ki in assay [18], in [19] and in assay [21] were 2 µM, 6.9 µM and 1.7 µM, respectively. In [2], this molecule yielded an ED20 of 250 nM/kg. This molecule also came in with an ED5 in assay [3] of 205 nM/kg. Also, the Efficacy was 106% in [16], 68% in [20] and 133% in assay [6].
